Test results published in ChEMBL document CHEMBL3286350, “Aplysinellamides A-C, bromotyrosine-derived metabolites from an Australian Aplysinella sp. marine sponge” (2014).
The source made the active and inactive calls. The calls are words filed in the database; no cut-off is given here.

These compounds were tested on CCF-STTG1 (assay: Induction of apolipoprotein E secretion from human CCF-STTG1 cells at 30 uM after 96 hrs by ELISA relative to control).
Assay type: functional
Procedure, shortened: (§1)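 Human CCF-STTG1 astrocytoma cells were incubated with test compounds at concentrations of up to 40 μM for 96 h, and apolipoprotein E secretion was then measured. The assay was also applied to fractions.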

For `CN(C)CCCOc1c(Br)cc(CCN(C)C)cc1Br` [APLYSAMINE], which “fold change (FC)” value is on record?
Its value is 2.

Each compound was assayed on CCF-STTG1 (assay: Induction of apolipoprotein E secretion from human CCF-STTG1 cells up to 40 uM after 96 hrs by ELISA).
Assay type: functional, cell-based
Procedure, shortened: as §1

How did the Activity turn out when `CNCCc1cc(Br)c(OCCCN(C)C)c(Br)c1` was run?
Its Activity is “inactive”.

`COc1c(Br)cc(/C=C/C(=O)NCCCC[C@@H](N)C(=O)O)cc1Br` was tested. Which Activity did it give?
The Activity was “inactive”.

`COc1ccc(/C=C/C(=O)NCCCCC(=O)O)cc1Br` was tested. Which Activity did it give?
The Activity was “inactive”.

With `CN(C)CCc1cc(Br)c(O)c(Br)c1` as the compound, how does the Activity read?
The Activity was “inactive”.

How did the Activity turn out when `COc1ccc(C[C@H](N)C(=O)NCCc2cc(Br)c(OCCCN(C)C)c(Br)c2)cc1Br` was run?
Its Activity is “inactive”.

How did the Activity turn out when `COc1c(Br)cc(C(=O)O)cc1Br` was run?
The Activity was “inactive”.

How did the Activity turn out when `CN(C)CCCOc1c(Br)cc(CC[N+](C)(C)O)cc1Br` was run?
The Activity was “inactive”.

With `COc1ccc(/C=C/C(=O)NCCCC[C@@H](N)C(=O)O)cc1Br` as the compound, how does the Activity read?
Its Activity is “inactive”.

With `COc1ccc(CC(C(=O)O)[N+](C)(C)C)cc1Br` (stereo not given) as the compound, how does the Activity read?
Its Activity is “inactive”.
